# Only some compounds are listed: those with a hit (about 3.2% of all), similar ones and a draw of the others.
# Bim-Mcl-1: human Bim-Mcl-1 interaction inhibition | actives 0.1% (n = 190,000) | Bead-based flow cytometry, Bim peptide-Mcl-1 binding | inhibition, % at 10 µM | AID 1009; in the data active = inhibition above about 40%
# Target sequence (Q07820 whole entry, looked up): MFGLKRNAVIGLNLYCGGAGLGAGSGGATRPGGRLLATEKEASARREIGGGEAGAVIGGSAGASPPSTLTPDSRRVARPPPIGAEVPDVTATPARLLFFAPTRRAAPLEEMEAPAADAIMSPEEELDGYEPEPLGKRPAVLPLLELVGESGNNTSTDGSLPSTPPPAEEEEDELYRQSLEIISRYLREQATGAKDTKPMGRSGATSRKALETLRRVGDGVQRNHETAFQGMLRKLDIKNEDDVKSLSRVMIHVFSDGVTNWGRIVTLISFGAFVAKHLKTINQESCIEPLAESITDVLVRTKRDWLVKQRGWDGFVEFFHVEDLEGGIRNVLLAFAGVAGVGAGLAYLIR
# Mcl1-Noxa inh: Mcl-1/Noxa interaction inhibition | Q07820 | inhibition, % at 21.7 µM | AID 1022 | actives 1.5% (n = 220,000) | TR-FRET Mcl-1/Noxa peptide binding, 2 h;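 active = compounds that cut the protein-peptide binding signal by more than 50% relative to plate controls in a single-dose test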;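 note: His-tagged Mcl-1 with rhodamine Noxa BH3 peptide and terbium anti-His antibody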
# Mcl1 Bid PPI: disrupts binding of human Mcl-1 to Bid peptide | actives 0.97% (n = 220,000) | inhibition, % at 21.7 µM | TR-FRET Mcl-1/Bid-Dy647 peptide binding, 1536-well | Q07820;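 active = compounds that cut the binding signal by more than half at the single screening dose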;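 note: His-tagged Mcl-1 with europium anti-His antibody binding Bid BH3 peptide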
# 14-3-3 Bad PPI: disrupts binding of bovine 14-3-3 zeta to phospho-Bad peptide | P63103 | TR-FRET 14-3-3zeta/Dy647-pBad peptide displacement, 1 h | inhibition, % at 21.7 µM | actives 0.71% (n = 220,000) | AID 781;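 active = inhibition above about 70%, limit read from the data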
# Biofilm kill mix: mixture kills Candida albicans biofilm cells. C. albicans biofilm persisters + clotrimazole, fluorescence viability; primary screen in compound mixtures of four per well. actives 0.02% (n = 120,000). inhibition, % at 7.6 µM;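 active = inhibition above 30.3% in the primary screen of four-compound pools, then above 30% when the compound was retested; inconclusive = passed the primary limit but could not be retested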;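 note: compounds exposed to preformed 24 h biofilms for 48 h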
#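 Assay system: C. albicans biofilms / Medium: RPMI/MOPS medium, pH 7.0 / Schedule: biofilm formation 24 h, compound exposure 48 h, 37 °C / Measured by: Alamar Blue fluorescence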
# Hck-Nef inh: inhibitors of human Hck kinase activated by Nef | Recombinant Hck-YEEI plus Nef, Z-Lyte FRET kinase assay | inhibition, % at 20 µM | actives 0.68% (n = 220,000);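 active = Hck-Nef kinase inhibition above about 50%, limit read from the data; inactive = inhibition below that limit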
# Numbers stand for hits; . = inactive; ? = inconclusive; / = no result shown; [ ] = another dose, or the depositor's remark.
SMILES,Bim-Mcl-1,Mcl1-Noxa inh,Mcl1 Bid PPI,14-3-3 Bad PPI,Biofilm kill mix,Hck-Nef inh
CCN(c1ccccc1)S(=O)(=O)c1ccc(Cl)c(NC(=O)COC(=O)c2cc(O)c3ccccc3c2O)c1,/,55,.,.,.,80
O=C1CCc2cc(S(=O)(=O)NCCCC(=O)N3CCN(Cc4ccc5c(c4)OCO5)CC3)ccc2N1,40,.,.,.,.,.
COc1cccc(C(=O)N2CCN(C3CCC(c4ccccc4)CC3)CC2)c1OC (stereo not drawn),.,.,55,.,/,.
O=C(NCCc1ccccc1)C(=O)NCC(c1ccco1)N1CCOCC1 (stereo not drawn),.,.,.,.,.,.
Cc1ccc(C2/C(=C(\O)c3c(C)nc4ccccn34)C(=O)C(=O)N2CCN(C)C)o1 (stereo not drawn),/,.,.,.,.,.
COc1ccc(/C=N/Nc2ncc(-c3ccccc3)cn2)c(OC)c1,.,51.8,.,.,.,.
COc1cc(C(=O)Nc2cccc(-c3nc4cc(C)ccc4o3)c2)cc(OC)c1OC,.,.,.,.,.,.
CCOc1ccccc1Nc1nnc(Cc2ccccc2Cl)c(=O)[nH]1,.,.,53,.,/,.
COc1cc(/C=C2\C(=O)NN(c3ccc(C)cc3)C2=O)cc([N+](=O)[O-])c1O,.,.,.,.,.,.
O=C(NCC1CCCO1)C1CC1(c1ccccc1)c1ccccc1 (stereo not drawn),.,.,.,.,.,.
O=C1C(=Cc2ccco2)C(=O)c2ccccc21,.,.,.,.,.,.
CCc1ccc(OCc2nnc(SCCN3CCOCC3)n2C)cc1,.,.,.,85.0,/,.
N#C/C(=C(/O)CN1CCN(c2ccccc2F)CC1)c1nc(-c2ccccc2)cs1,46,.,.,.,/,.
O=c1cc(CO)oc(C(Nc2ccccn2)c2ccc(C(F)(F)F)cc2)c1O (stereo not drawn),.,.,.,.,/,.
Cc1cc(Br)ccc1NC(=O)CNC(=O)CN1C(=O)NC2(CCCCCC2)C1=O,.,.,.,.,/,.
CCCCCCCCCCCCCCCC[n+]1ccc(C(N)=O)cc1,.,.,.,79[fluorescence artefact?],.,.
N=c1sccn1CC(=O)NCCc1ccc(Cl)cc1Cl,.,51,.,.,/,.
CC(=O)Nc1ccc(NC(=O)CCNS(=O)(=O)c2cccc3nsnc23)cc1,.,.,.,.,.,.
COc1ccc(Nc2nc(NCc3ccco3)nc(N/N=C/c3ccccc3)n2)cc1,.,.,.,81.3,/,.
O=C(NNC(=S)NC(=O)c1sc2ccccc2c1Cl)c1ccc(Cl)cc1,.,53,.,.,.,.
CCOc1cc(NC(=S)NCC2CCCO2)c(OCC)cc1NC(=O)C1CC1 (stereo not drawn),.,.,.,.,.,.
CSc1ccc(/C=N/Nc2cccc(C(=O)O)c2)cc1,.,99,.,85,.,.
C=CCC1(O)CC(c2ccco2)NC(c2ccco2)C1CCC (stereo not drawn),.,.,.,79.4,/,.
C=CCn1c(SCC(=O)Nc2sccc2C(N)=O)nc2ccccc2c1=O,.,.,.,.,/,.
COc1ccc(N2CCN(C(=O)Cn3nnc(-c4ccc(N(C)C)cc4)n3)CC2)cc1,.,52,60,77,.,.
SMILES,Bim-Mcl-1,Mcl1-Noxa inh,Mcl1 Bid PPI,14-3-3 Bad PPI,Biofilm kill mix,Hck-Nef inh
C/C(=N/O)c1ccc2c(c1)OCCOCCOc1cc(/C(C)=N/O)ccc1OCCOCCO2,.,59.3,.,.,.,.
O=C1OC(C(=O)NCc2ccccc2)Cc2ccccc21 (stereo not drawn),.,.,.,74,.,.
CS(=O)(=O)N(CC(=O)N1CCc2ccccc2C1)Cc1ccc(Cl)cc1,.,.,.,.,/,.
OCCCNC(=S)Nc1ccc2nc(-c3ccccn3)c(-c3ccccn3)nc2c1,.,.,.,.,/,.
O=C(O)c1cc(S(=O)(=O)O)ccc1O,.,.,56,.,/,.
CCOC(=O)C1CCCN(C(=O)c2cc3cc(Br)ccc3oc2=O)C1 (stereo not drawn),.,.,.,.,.,.
CCOc1ccc(C(=O)Nc2cccc(C(=O)O)c2)cc1Cl,.,.,.,.,.,.

# Source: PubChem (several laboratories)
